Test results from ChEMBL document CHEMBL1138278, “Aromatic amide derivatives of 5,6-dimethoxy-2,3-dihydro-1H-inden(-1-yl)acetic acid as anti-inflammatory agents free of ulcerogenic liability” (Bioorg Med Chem Lett, 2007).

Columns and labels:
Mus musculus [1] = test: Analgesic activity in Swiss Albino mouse assessed as inhibition of acetic acid-induced writhing responses at 100 mg/kg, po after 1 hr; format: functional
Method in brief: (§1)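 Mice dosed orally; one hour later injected i.p. with 1% v/v acetic acid at 0.1 ml/10 g. Writhings counted over 15 min, starting five minutes after injection. Means ± SEM, n = 6; p < 0.05 versus control group.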

Rattus norvegicus [2] = test: Antipyretic activity against LPS-induced pyresis in Wistar rat assessed as change in rectal temperature at 100 mg/kg, po after 6 hrs; format: functional
Method in brief: (§2)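 Male Wistar rats (170 ± 20 g) dosed orally: test agents at 100 mg/kg, indomethacin and aspirin at 10 mg/kg and 100 mg/kg. Half an hour later, LPS in apyrogenic saline given at 100 µg/kg i.p. Rectal temperature taken by telethermometer probe immediately before LPS and hourly from 1 to 7 h after. Change in temperature reported; means ± SEM, n = 6.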

Rattus norvegicus [3] = test: Antipyretic activity against LPS-induced pyresis in Wistar rat assessed as change in rectal temperature at 100 mg/kg, po after 1 hr; format: functional; method in brief: as §2
Rattus norvegicus [4] = test: Antiinflammatory in SKF-525A pretreated Wistar rat assessed as inhibition of carrageenan-induced paw edema at 100 mg/kg, po after 4 hrs; format: functional
Rattus norvegicus [5] = test: Antiinflammatory in SKF-525A pretreated Wistar rat assessed as inhibition of carrageenan-induced paw edema at 100 mg/kg, po after 3 hrs; format: functional
Rattus norvegicus [6] = test: Antiinflammatory activity in Wistar rat assessed as inhibition of carrageenan-induced paw edema at 100 mg/kg, after 1 hr; format: functional
Method in brief: (§3)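 Male Wistar rats (170 ± 20 g) dosed orally: test agents at 100 mg/kg, reference at 10 mg/kg. One hour later, 0.1 ml of 1% carrageenan injected subplantar into the right hind paw.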

Rattus norvegicus [7] = test: Antipyretic activity against LPS-induced pyresis in Wistar rat assessed as change in rectal temperature at 100 mg/kg, po after 5 hrs; format: functional; method in brief: as §2
Rattus norvegicus [8] = test: Antiinflammatory activity in Wistar rat assessed as inhibition of carrageenan-induced paw edema at 100 mg/kg, after 4 hrs; format: functional; method in brief: as §3
Rattus norvegicus [9] = test: Antiinflammatory in SKF-525A pretreated Wistar rat assessed as inhibition of carrageenan-induced paw edema at 100 mg/kg, po after 24 hrs; format: functional
Rattus norvegicus [10] = test: Antiinflammatory in SKF-525A pretreated Wistar rat assessed as inhibition of carrageenan-induced paw edema at 100 mg/kg, po after 1 hr; format: functional
Rattus norvegicus [11] = test: Antipyretic activity against LPS-induced pyresis in Wistar rat assessed as change in rectal temperature at 100 mg/kg, po after 3 hrs; format: functional; method in brief: as §2
Rattus norvegicus [12] = test: Antiarthritic activity against adjuvant-induced arthritis in Wistar rat assessed as inhibition of paw edema at 100 mg/kg, po on day 13; format: functional; conditions: 312 h
Method in brief: (§4)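 Male Wistar rats (160 ± 10 g) dosed orally once daily for 14 days, from the day before injecting 0.1 ml Freund's complete adjuvant into the subplantar surface of the right hind paw. Paw swelling, including the uninjected left paw, and body weight recorded. Means ± SEM, n = 6; p < 0.05 versus control.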

Mus musculus [13] = test: Analgesic activity in Swiss Albino mouse assessed as number of acetic acid-induced writhing at 100 mg/kg, po after 1 hr relative to control; format: functional; method in brief: as §1
Rattus norvegicus [14] = test: Antiinflammatory in SKF-525A pretreated Wistar rat assessed as inhibition of carrageenan-induced paw edema at 100 mg/kg, po after 2 hrs; format: functional
Rattus norvegicus [15] = test: Antipyretic activity against LPS-induced pyresis in Wistar rat assessed as change in rectal temperature at 100 mg/kg, po after 2 hrs; format: functional; method in brief: as §2
Rattus norvegicus [16] = test: Antiinflammatory activity in Wistar rat assessed as inhibition of carrageenan-induced paw edema at 100 mg/kg, after 2 hrs; format: functional; method in brief: as §3
Rattus norvegicus [17] = test: Antiinflammatory activity in Wistar rat assessed as inhibition of carrageenan-induced paw edema at 100 mg/kg, after 24 hrs; format: functional; method in brief: as §3
Rattus norvegicus [18] = test: Antipyretic activity against LPS-induced pyresis in Wistar rat assessed as change in rectal temperature at 100 mg/kg, po after 7 hrs; format: functional; method in brief: as §2
Rattus norvegicus [19] = test: Antiinflammatory activity in Wistar rat assessed as inhibition of carrageenan-induced paw edema at 100 mg/kg, after 3 hrs; format: functional; method in brief: as §3
Rattus norvegicus [20] = test: Antipyretic activity against LPS-induced pyresis in Wistar rat assessed as change in rectal temperature at 100 mg/kg, po after 4 hrs; format: functional; method in brief: as §2
Rattus norvegicus [21] = test: Antiarthritic activity against adjuvant-induced arthritis in Wistar rat assessed as inhibition of paw edema at 100 mg/kg, po on day 3; format: functional; conditions: 72 h; method in brief: as §4
Rattus norvegicus [22] = test: Antiinflammatory in SKF-525A pretreated Wistar rat assessed as inhibition of carrageenan-induced paw edema at 100 mg/kg, po after 6 hrs; format: functional
Rattus norvegicus [23] = test: Antiinflammatory activity in Wistar rat assessed as inhibition of carrageenan-induced paw edema at 100 mg/kg, after 6 hrs; format: functional; method in brief: as §3
Rattus norvegicus [24] = test: Antiarthritic activity against adjuvant-induced arthritis in Wistar rat assessed as inhibition of paw edema at 100 mg/kg, po on day 8; format: functional; conditions: 192 h; method in brief: as §4
Rattus norvegicus [25] = test: Toxicity in 24 hrs fasted Wistar rat assessed as ulcer index at 100 mg/kg, po after 6 hrs; format: organism-based; design: dose 100 mg/kg, route oral; conditions: in vivo
Method in brief: (§5)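 Male Wistar rats (175 ± 25 g) fasted 24 h and dosed orally. Acute arm: test agents at 100 mg/kg, indomethacin at 30 mg/kg; rats killed after 6 h, stomachs opened along the greater curvature and scored for ulcers. Chronic arm: 14-day dosing, stomachs examined post mortem at the end of the arthritis study. Ulcer index means ± SEM, n = 4.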

Rattus norvegicus [26] = test: Antiarthritic activity against adjuvant-induced arthritis in Wistar rat assessed as weight change at 100 mg/kg, po; format: functional; method in brief: as §4
Rattus norvegicus [27] = test: Antipyretic activity against LPS-induced pyresis in Wistar rat assessed as change in rectal temperature at 100 mg/kg, po after 6 hrs
Rattus norvegicus [28] = test: Antipyretic activity against LPS-induced pyresis in Wistar rat assessed as change in rectal temperature at 100 mg/kg, po after 7 hrs
Mus musculus [29] = test: Analgesic activity in Swiss Albino mouse assessed as number of acetic acid-induced writhing at 100 mg/kg, po after 1 hr relative to control
Rattus norvegicus [30] = test: Antipyretic activity against LPS-induced pyresis in Wistar rat assessed as change in rectal temperature at 10 mg/kg, po after 3 hrs; format: functional; method in brief: as §2
Mus musculus [31] = test: Analgesic activity in Swiss Albino mouse assessed as inhibition of acetic acid-induced writhing responses at 10 mg/kg, po after 1 hr; format: functional; method in brief: as §1
Rattus norvegicus [32] = test: Antipyretic activity against LPS-induced pyresis in Wistar rat assessed as change in rectal temperature at 10 mg/kg, po after 5 hrs; format: functional; method in brief: as §2
Rattus norvegicus [33] = test: Antipyretic activity against LPS-induced pyresis in Wistar rat assessed as change in rectal temperature at 10 mg/kg, po after 4 hrs; format: functional; method in brief: as §2
Rattus norvegicus [34] = test: Antipyretic activity against LPS-induced pyresis in Wistar rat assessed as change in rectal temperature at 10 mg/kg, po after 1 hr; format: functional; method in brief: as §2
Rattus norvegicus [35] = test: Antipyretic activity against LPS-induced pyresis in Wistar rat assessed as change in rectal temperature at 100 mg/kg, po after 2 hrs
Rattus norvegicus [36] = test: Toxicity in 24 hrs fasted Wistar rat assessed as ulcer index at 30 mg/kg, po after 6 hrs; format: organism-based; design: dose 30 mg/kg, route oral; conditions: in vivo; method in brief: as §5
Rattus norvegicus [37] = test: Antiinflammatory activity in Wistar rat assessed as inhibition of carrageenan-induced paw edema at 10 mg/kg, after 24 hrs; format: functional; method in brief: as §3
Rattus norvegicus [38] = test: Antiarthritic activity against adjuvant-induced arthritis in Wistar rat assessed as weight change at 10 mg/kg, po; format: functional; method in brief: as §4
Rattus norvegicus [39] = test: Antiinflammatory activity in Wistar rat assessed as inhibition of carrageenan-induced paw edema at 10 mg/kg, after 1 hr; format: functional
Method in brief: (§6)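 Male Wistar rats, 170 ± 20 g, dosed orally; 0.1 ml of 1% carrageenan injected into the right hind paw subplantar region 1 h after dosing. Paw volume read by plethysmometer at 0, 1, 2, 3, 4, 6 and 24 h after carrageenan. Percent inhibition of edema is calculated against the control group. n = 6, mean ± SEM.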

Rattus norvegicus [40] = species on record: Rattus norvegicus; test: animal or person; conditions: Wistar, 2 h, read-out: Inhibition
Rattus norvegicus [41] = test: Antiarthritic activity against adjuvant-induced arthritis in Wistar rat assessed as inhibition of paw edema at 10 mg/kg, po on day 3; format: functional; conditions: 72 h; method in brief: as §4
Rattus norvegicus [42] = test: Antiinflammatory activity in Wistar rat assessed as inhibition of carrageenan-induced paw edema at 10 mg/kg, after 4 hrs; format: functional; method in brief: as §6
Rattus norvegicus [43] = test: Antiarthritic activity against adjuvant-induced arthritis in Wistar rat assessed as inhibition of paw edema at 10 mg/kg, po on day 13; format: functional; conditions: 312 h; method in brief: as §4
Rattus norvegicus [44] = test: Antiarthritic activity against adjuvant-induced arthritis in Wistar rat assessed as inhibition of paw edema at 10 mg/kg, po on day 8; format: functional; conditions: 192 h; method in brief: as §4
Rattus norvegicus [45] = test: Toxicity in 24 hrs fasted Wistar rat assessed as ulcer index […], po after 14 days; format: organism-based; design: route oral; conditions: in vivo, 336 h; method in brief: as §5
Rattus norvegicus [46] = test: Antiinflammatory activity in Wistar rat assessed as inhibition of carrageenan-induced paw edema at 10 mg/kg, after 6 hrs; format: functional; method in brief: as §3
Rattus norvegicus [47] = test: Antiinflammatory activity in Wistar rat assessed as inhibition of carrageenan-induced paw edema at 10 mg/kg, after 3 hrs; format: functional; method in brief: as §6

COc1cc2c(cc1OC)C(CC(=O)Nc1ccc(Cl)cc1)CC2 (stereo unspecified)
inhibition in vivo at 100 mg/kg (Mus musculus [1]): 73.5%
Activity (Rattus norvegicus [2]): 0.41 °C
Activity (Rattus norvegicus [3]): -0.47 °C
inhibition in vivo at 100 mg/kg (Rattus norvegicus [4]): 57.9%
inhibition in vivo at 100 mg/kg (Rattus norvegicus [5]): 56.7%
inhibition in vivo at 100 mg/kg (Rattus norvegicus [6]): 71.9%
Activity (Rattus norvegicus [7]): 0.17 °C
inhibition in vivo at 100 mg/kg (Rattus norvegicus [8]): 60.9%
inhibition in vivo at 100 mg/kg (Rattus norvegicus [9]): 68.2%
inhibition in vivo at 100 mg/kg (Rattus norvegicus [10]): 64.3%
Activity (Rattus norvegicus [11]): -0.54 °C
inhibition in vivo at 100 mg/kg (Rattus norvegicus [12]): 4.69%
Activity (Mus musculus [13]): 9.17
inhibition in vivo at 100 mg/kg (Rattus norvegicus [14]): 56.1%
Activity (Rattus norvegicus [15]): -1.69 °C
inhibition in vivo at 100 mg/kg (Rattus norvegicus [16]): 63%
inhibition in vivo at 100 mg/kg (Rattus norvegicus [17]): 70%
Activity (Rattus norvegicus [18]): 0.4 °C
inhibition in vivo at 100 mg/kg (Rattus norvegicus [19]): 60.9%
Activity (Rattus norvegicus [20]): -0.11 °C
inhibition in vivo at 100 mg/kg (Rattus norvegicus [21]): 28.6%
inhibition in vivo at 100 mg/kg (Rattus norvegicus [22]): 59.6%
inhibition in vivo at 100 mg/kg (Rattus norvegicus [23]): 61.1%
inhibition in vivo at 100 mg/kg (Rattus norvegicus [24]): 8.08%
UI (Rattus norvegicus [25]): 0
Activity (Rattus norvegicus [26]): 3.51 g

CC(=O)Oc1ccccc1C(=O)O [ASPIRIN]
Activity (Rattus norvegicus [27]): 0.25 °C
Activity (Rattus norvegicus [28]): 0.31 °C
Activity (Mus musculus [29]): 13.33
Activity (Rattus norvegicus [30]): -0.51 °C
inhibition in vivo at 10 mg/kg (Mus musculus [31]): 61.5%
Activity (Rattus norvegicus [32]): 0.2 °C
Activity (Rattus norvegicus [33]): 0.11 °C
Activity (Rattus norvegicus [34]): -0.43 °C
Activity (Rattus norvegicus [35]): -1.45 °C

COc1ccc2c(c1)c(CC(=O)O)c(C)n2C(=O)c1ccc(Cl)cc1 [INDOMETHACIN]
UI (Rattus norvegicus [36]): 31.37
inhibition in vivo at 100 mg/kg (Mus musculus [1]): 51.5%
Activity (Rattus norvegicus [2]): 0.35 °C
Activity (Rattus norvegicus [3]): -0.39 °C
inhibition in vivo at 10 mg/kg (Rattus norvegicus [37]): 13.3%
Activity (Rattus norvegicus [38]): 5.68 g
inhibition in vivo at 10 mg/kg (Rattus norvegicus [39]): 50%
Activity (Rattus norvegicus [7]): 0.3 °C
inhibition in vivo at 10 mg/kg (Rattus norvegicus [40]): 58%
Activity (Rattus norvegicus [11]): -0.11 °C
Activity (Mus musculus [13]): 16.83
inhibition in vivo at 10 mg/kg (Rattus norvegicus [41]): 37.5%
inhibition in vivo at 10 mg/kg (Rattus norvegicus [42]): 57.8%
inhibition in vivo at 10 mg/kg (Rattus norvegicus [43]): 46.5%
Activity (Rattus norvegicus [15]): -1.03 °C
Activity (Rattus norvegicus [18]): 0.55 °C
inhibition in vivo at 10 mg/kg (Rattus norvegicus [44]): 43.9%
Activity (Rattus norvegicus [20]): 0.22 degrees C
UI (Rattus norvegicus [45]): 42
inhibition in vivo at 10 mg/kg (Rattus norvegicus [46]): 48.1%
inhibition in vivo at 10 mg/kg (Rattus norvegicus [47]): 65.2%
